Converted amounts (≈) assume the structure as drawn. Blank lines part the entries; values can stand above or below the compound they belong to. The source made the active and inactive calls. The rule behind the calls is not given here.
Legend:
[1] = biological target: Glycogen synthase kinase-3 beta (Homo sapiens, UniProt P49841); assay: Inhibition of human recombinant GSK3-beta assessed as [gamma33]ATP transfer to biotinylated CREB-peptide substrate after 1 hr by scintillation counting
[2] = biological target: Protein kinase C alpha type (Homo sapiens, UniProt P17252); assay: Inhibition of PKCalpha
[3] = Aqueous solubility at pH 6.6; assay type: physicochemical
Mus musculus [4] = assay: AUC in mouse at 10 mg/kg, ip; assay type: ADME, organism-based, Plasma; parameters: dose 10 mg/kg, route intraperitoneal; details: in vivo, BLD = below limit of detection
Mus musculus [5] = assay: Cmax in mouse at 10 mg/kg, ip; assay type: ADME, organism-based; parameters: dose 10 mg/kg, route intraperitoneal; details: in vivo, BLD = below limit of detection
[6] = biological target: Serine/threonine-protein kinase PLK3 (Homo sapiens, UniProt Q9H4B4); assay: Inhibition of PLK3
Outline: (§1)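 Affinity measured as a binding constant (Kd) in a quantitative competition binding assay, not as a catalytic activity read-out. An 11-point concentration curve was run for each kinase. Kd values are given in µM. Each value is also expressed as a ratio over the Kd for GSK3b.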

[7] = biological target: Glycogen synthase kinase-3 alpha (Homo sapiens, UniProt P49840); assay: Inhibition of GSK3alpha; outline: as §1
[8] = biological target: Dual specificity tyrosine-phosphorylation-regulated kinase 1B (Homo sapiens, UniProt Q9Y463); assay: Inhibition of DYRK1B
Outline: (§2)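 Competition binding assay giving binding constant (Kd) from an 11-point quantitative affinity curve against each kinase in a selectivity panel; values reported in µM and as ratio over GSK3b.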

Rattus norvegicus [9] = assay: Antiosteoporosis activity in ovariectomized rat assessed as increase in bone mineral density in proximal tibia at 30 mg/kg, po QD for 3 weeks by bone densitometer relative to control; assay type: functional, organism-based; parameters: dose 30 mg/kg
[10] = biological target: Dual specificity protein kinase TTK (Homo sapiens, UniProt P33981); assay: Inhibition of TTK; outline: as §1
[11] = biological target: Cyclin-dependent kinase 18 (Homo sapiens, UniProt Q07002); assay: Inhibition of PCTK3; outline: as §1
[12] = biological target: Serine/threonine-protein kinase PLK1 (Homo sapiens, UniProt P53350); assay: Inhibition of PLK1; outline: as §1
Aurora kinase B = Aurora kinase B (Homo sapiens, UniProt Q96GD4); assay: Inhibition of AURKB; outline: as §1
[13] = biological target: Cyclin-dependent kinase 17 (Homo sapiens, UniProt Q00537); assay: Inhibition of PCTK2; outline: as §1
[14] = biological target: Mitogen-activated protein kinase 6 (Homo sapiens, UniProt Q16659); assay: Inhibition of ERK3; outline: as §1
[15] = biological target: Dual specificity protein kinase CLK2 (Homo sapiens, UniProt P49760); assay: Inhibition of CLK2; outline: as §1
[16] = biological target: Cyclin-dependent kinase 8 (Homo sapiens, UniProt P49336); assay: Inhibition of CDK8; outline: as §1
Aurora kinase A = Aurora kinase A (Homo sapiens, UniProt O14965); assay: Inhibition of AURKA; outline: as §2
[17] = biological target: Cyclin-dependent kinase 19 (Homo sapiens, UniProt Q9BWU1); assay: Inhibition of CDK11; outline: as §1
[18] = biological target: Mitogen-activated protein kinase 7 (Homo sapiens, UniProt Q13164); assay: Inhibition of ERK5; outline: as §1
Rattus norvegicus [19] = assay: Antiosteoporosis activity in ovariectomized rat assessed as increase in bone mineral density in whole femur at 30 mg/kg, po QD for 3 weeks by bone densitometer relative to control; assay type: functional, organism-based; parameters: dose 30 mg/kg
[20] = biological target: Interferon-induced, double-stranded RNA-activated protein kinase (Homo sapiens, UniProt P19525); assay: Inhibition of PRKR; outline: as §2
Aurora kinase C = Aurora kinase C (Homo sapiens, UniProt Q9UQB9); assay: Inhibition of AURKC; outline: as §1
[21] = biological target: Cyclin-dependent kinase 3 (Homo sapiens, UniProt Q00526); assay: Inhibition of CDK3; outline: as §2
[22] = biological target: Mitogen-activated protein kinase 15 (Homo sapiens, UniProt Q8TD08); assay: Inhibition of ERK8; outline: as §1
[23] = biological target: Mitogen-activated protein kinase 4 (Homo sapiens, UniProt P31152); assay: Inhibition of ERK4; outline: as §1
[24] = biological target: Dual specificity protein kinase CLK3 (Homo sapiens, UniProt P49761); assay: Inhibition of CLK3; outline: as §1
Rattus norvegicus [25] = assay: Antiosteoporosis activity in ovariectomized rat assessed as increase in bone mineral density in distal femur at 30 mg/kg, po QD for 3 weeks by bone densitometer relative to control; assay type: functional, organism-based; parameters: dose 30 mg/kg
[26] = biological target: Cyclin-dependent kinase 2 (Homo sapiens, UniProt P24941); assay: Inhibition of CDK2; outline: as §1
[27] = biological target: Mitogen-activated protein kinase 1 (Homo sapiens, UniProt P28482); assay: Inhibition of ERK2; outline: as §1
[28] = biological target: Dual specificity protein kinase CLK4 (Homo sapiens, UniProt Q9HAZ1); assay: Inhibition of CLK4; outline: as §1
[29] = biological target: Cyclin-dependent kinase 7 (Homo sapiens, UniProt P50613); assay: Inhibition of CDK7; outline: as §1
[30] = biological target: Dual specificity protein kinase CLK1 (Homo sapiens, UniProt P49759); assay: Inhibition of CLK1; outline: as §1
[31] = biological target: Cyclin-dependent kinase 9 (Homo sapiens, UniProt P50750); assay: Inhibition of CDK9; outline: as §2
[32] = biological target: Cyclin-dependent kinase 5 (Homo sapiens, UniProt Q00535); assay: Inhibition of CDK5; outline: as §1
[33] = biological target: Mitogen-activated protein kinase 3 (Homo sapiens, UniProt P27361); assay: Inhibition of ERK1; outline: as §1
[34] = biological target: Serine/threonine-protein kinase PLK4 (Homo sapiens, UniProt O00444); assay: Inhibition of PLK4; outline: as §1
[35] = biological target: Serine/threonine-protein kinase 16 (Homo sapiens, UniProt O75716); assay: Inhibition of STK16; outline: as §1
Rattus norvegicus [36] = assay: Antiosteoporosis activity in ovariectomized rat assessed as increase in bone mineral density in L5 vertebra at 30 mg/kg, po QD for 3 weeks by bone densitometer relative to control; assay type: functional, organism-based; parameters: dose 30 mg/kg
Rattus norvegicus [37] = assay: Cmax in rat at 25 mg/kg, po; details: in vivo
Rattus norvegicus [38] = assay: AUC in rat at 25 mg/kg, po; details: plasma

Sequence of Glycogen synthase kinase-3 beta (P49841 whole entry): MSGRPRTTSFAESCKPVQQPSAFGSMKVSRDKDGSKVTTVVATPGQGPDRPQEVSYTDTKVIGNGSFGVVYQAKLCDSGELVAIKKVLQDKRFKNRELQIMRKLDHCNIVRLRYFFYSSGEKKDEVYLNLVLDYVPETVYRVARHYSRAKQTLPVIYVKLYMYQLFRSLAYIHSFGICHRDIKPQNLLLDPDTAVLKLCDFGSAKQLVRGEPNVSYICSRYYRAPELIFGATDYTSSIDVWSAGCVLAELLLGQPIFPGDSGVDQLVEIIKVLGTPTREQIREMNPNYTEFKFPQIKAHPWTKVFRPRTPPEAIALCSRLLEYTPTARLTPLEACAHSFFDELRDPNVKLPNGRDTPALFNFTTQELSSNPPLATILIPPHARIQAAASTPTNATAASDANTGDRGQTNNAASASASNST
Sequence of Cyclin-dependent kinase 5 (Q00535 whole entry): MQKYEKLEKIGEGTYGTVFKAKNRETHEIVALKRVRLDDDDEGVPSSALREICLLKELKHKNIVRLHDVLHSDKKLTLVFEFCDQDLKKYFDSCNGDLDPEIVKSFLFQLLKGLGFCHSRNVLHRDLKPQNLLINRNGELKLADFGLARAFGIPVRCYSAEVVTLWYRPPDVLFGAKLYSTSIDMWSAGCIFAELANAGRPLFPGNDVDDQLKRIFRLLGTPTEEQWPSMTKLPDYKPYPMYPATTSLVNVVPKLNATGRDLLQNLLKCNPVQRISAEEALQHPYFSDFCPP
Sequence of Cyclin-dependent kinase 19 (Q9BWU1 whole entry): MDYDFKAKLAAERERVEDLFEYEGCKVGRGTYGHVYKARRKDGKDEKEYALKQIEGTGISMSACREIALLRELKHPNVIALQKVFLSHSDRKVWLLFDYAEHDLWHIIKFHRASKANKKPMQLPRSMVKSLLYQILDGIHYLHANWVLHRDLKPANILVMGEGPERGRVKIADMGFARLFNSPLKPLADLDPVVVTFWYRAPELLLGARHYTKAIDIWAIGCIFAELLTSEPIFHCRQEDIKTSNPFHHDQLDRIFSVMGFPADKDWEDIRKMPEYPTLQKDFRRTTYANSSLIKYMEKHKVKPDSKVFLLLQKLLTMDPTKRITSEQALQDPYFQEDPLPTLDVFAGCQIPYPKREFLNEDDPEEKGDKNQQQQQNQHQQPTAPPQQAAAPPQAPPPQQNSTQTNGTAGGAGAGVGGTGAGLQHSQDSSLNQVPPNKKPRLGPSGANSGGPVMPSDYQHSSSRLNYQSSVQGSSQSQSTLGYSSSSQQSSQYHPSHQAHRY
Sequence of Cyclin-dependent kinase 7 (P50613 whole entry): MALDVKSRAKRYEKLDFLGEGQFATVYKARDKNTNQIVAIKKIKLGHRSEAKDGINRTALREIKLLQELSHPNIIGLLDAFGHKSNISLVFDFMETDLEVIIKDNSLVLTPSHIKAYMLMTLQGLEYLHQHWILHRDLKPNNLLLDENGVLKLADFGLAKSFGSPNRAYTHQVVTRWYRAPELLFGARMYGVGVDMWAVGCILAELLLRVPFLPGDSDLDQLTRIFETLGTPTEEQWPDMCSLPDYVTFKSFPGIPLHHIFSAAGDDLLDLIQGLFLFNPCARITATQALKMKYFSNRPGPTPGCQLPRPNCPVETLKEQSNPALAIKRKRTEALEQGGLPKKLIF
Sequence of Cyclin-dependent kinase 3 (Q00526 whole entry): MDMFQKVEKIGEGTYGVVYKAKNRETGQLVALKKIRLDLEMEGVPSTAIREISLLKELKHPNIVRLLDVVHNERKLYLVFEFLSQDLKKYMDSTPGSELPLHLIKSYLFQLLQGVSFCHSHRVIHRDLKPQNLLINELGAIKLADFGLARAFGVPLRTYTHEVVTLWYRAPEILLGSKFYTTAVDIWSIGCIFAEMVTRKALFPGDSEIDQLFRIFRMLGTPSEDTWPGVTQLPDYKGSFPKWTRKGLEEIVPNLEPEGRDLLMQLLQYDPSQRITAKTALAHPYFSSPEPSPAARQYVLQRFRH
Sequence of Cyclin-dependent kinase 18 (Q07002 whole entry): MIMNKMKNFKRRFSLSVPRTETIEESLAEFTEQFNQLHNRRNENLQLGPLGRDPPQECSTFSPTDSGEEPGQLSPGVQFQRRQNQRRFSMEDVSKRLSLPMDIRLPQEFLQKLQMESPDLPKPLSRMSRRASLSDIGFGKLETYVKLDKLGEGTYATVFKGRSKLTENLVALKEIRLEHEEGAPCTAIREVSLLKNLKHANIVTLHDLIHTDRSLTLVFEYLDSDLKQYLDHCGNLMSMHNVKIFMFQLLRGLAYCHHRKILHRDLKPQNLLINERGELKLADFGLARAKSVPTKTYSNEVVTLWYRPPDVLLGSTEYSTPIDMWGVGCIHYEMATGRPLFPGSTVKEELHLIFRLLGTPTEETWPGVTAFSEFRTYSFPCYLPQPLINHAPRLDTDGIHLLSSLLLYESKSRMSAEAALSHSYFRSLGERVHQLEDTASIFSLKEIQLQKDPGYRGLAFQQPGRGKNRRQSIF
Sequence of Dual specificity tyrosine-phosphorylation-regulated kinase 1B (Q9Y463 whole entry): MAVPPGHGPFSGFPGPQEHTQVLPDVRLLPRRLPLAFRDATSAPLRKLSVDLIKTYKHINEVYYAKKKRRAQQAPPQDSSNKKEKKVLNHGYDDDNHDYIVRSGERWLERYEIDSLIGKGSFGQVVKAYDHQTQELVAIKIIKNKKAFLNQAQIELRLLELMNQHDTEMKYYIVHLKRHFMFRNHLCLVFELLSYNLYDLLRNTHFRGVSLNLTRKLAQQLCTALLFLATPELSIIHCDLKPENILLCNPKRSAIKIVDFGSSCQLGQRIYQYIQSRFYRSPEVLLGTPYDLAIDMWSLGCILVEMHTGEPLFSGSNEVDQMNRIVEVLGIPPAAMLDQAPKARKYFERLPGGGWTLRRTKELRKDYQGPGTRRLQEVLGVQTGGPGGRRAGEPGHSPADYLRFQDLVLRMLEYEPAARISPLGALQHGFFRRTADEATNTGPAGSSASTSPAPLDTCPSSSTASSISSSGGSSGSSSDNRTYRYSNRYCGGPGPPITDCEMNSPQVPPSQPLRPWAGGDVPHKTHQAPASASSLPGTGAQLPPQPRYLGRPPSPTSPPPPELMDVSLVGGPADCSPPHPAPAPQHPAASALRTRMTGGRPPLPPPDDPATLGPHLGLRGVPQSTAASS
Sequence of Aurora kinase C (Q9UQB9 whole entry): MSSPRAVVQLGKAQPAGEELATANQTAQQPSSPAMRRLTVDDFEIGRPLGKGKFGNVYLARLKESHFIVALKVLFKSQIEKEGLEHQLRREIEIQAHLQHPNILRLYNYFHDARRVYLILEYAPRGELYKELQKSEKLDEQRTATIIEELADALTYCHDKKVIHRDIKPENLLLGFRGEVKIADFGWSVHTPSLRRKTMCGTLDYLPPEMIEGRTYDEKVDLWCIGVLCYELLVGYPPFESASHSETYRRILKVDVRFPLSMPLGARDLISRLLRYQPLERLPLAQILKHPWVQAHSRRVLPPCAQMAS
Sequence of Serine/threonine-protein kinase PLK1 (P53350 whole entry): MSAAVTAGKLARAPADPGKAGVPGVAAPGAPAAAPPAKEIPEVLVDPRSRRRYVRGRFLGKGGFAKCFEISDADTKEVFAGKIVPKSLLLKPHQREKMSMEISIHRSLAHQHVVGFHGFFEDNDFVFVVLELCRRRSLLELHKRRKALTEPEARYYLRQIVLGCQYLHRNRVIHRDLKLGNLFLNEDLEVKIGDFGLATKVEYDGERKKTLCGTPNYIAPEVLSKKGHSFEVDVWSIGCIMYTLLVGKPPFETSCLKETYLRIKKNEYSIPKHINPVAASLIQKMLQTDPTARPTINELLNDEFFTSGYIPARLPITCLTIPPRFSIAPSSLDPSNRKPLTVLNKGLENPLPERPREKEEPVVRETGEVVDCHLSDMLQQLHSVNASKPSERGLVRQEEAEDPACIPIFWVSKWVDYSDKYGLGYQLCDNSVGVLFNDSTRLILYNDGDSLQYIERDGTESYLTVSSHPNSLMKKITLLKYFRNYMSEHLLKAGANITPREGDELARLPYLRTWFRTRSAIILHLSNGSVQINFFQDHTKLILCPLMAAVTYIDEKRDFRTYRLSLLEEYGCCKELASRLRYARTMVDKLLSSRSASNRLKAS
Sequence of Aurora kinase A (O14965 whole entry): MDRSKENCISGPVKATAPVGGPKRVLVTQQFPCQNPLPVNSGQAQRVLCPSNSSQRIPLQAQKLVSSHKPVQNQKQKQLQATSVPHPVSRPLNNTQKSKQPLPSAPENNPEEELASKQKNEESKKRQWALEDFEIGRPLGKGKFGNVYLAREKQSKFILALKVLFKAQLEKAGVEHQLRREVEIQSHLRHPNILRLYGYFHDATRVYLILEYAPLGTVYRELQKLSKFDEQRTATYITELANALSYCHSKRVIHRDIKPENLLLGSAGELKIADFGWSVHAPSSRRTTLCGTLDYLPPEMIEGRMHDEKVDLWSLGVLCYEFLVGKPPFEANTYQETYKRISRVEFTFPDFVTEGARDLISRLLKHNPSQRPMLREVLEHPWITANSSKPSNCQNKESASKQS

Compound: Nc1nc(NCCNc2ncc(-c3ncc[nH]3)c(-c3ccc(Cl)cc3Cl)n2)ccc1[N+](=O)[O-]
IC50 [1]: 0.56 nM

Compound: COc1cccc(C2=C(c3c(C)n(C)c4ccccc34)C(=O)NC2=O)c1
IC50 [1]: 220 nM

Compound: COc1cccc(C2=C(c3cn(C)c4cc(C)ccc34)C(=O)NC2=O)c1
IC50 [1]: 35 nM | IC50 [2]: 2900 nM

Compound: Cn1cc(C2=C(Oc3ccccc3)C(=O)NC2=O)c2ccccc21
IC50 [1]: 2800 nM

Compound: Cn1cc(C2=C(N(C(=O)OC(C)(C)C)c3ccccc3)C(=O)NC2=O)c2ccccc21
IC50 [1]: 3100 nM

Compound: COc1cccc(C2=C(c3cn(C)c4cccc(OC)c34)C(=O)NC2=O)c1
IC50 [1]: 1300 nM

Compound: COc1cccc(C2=C(c3cn(C)c4cc(F)ccc34)C(=O)NC2=O)c1
IC50 [1]: 31 nM | IC50 [2]: 4200 nM

Compound: Cn1cc(C2=C(c3cccc(NCCCO)c3)C(=O)NC2=O)c2ccccc21
IC50 [1]: 1 nM | IC50 [2]: 740 nM

Compound: COc1ccc(C2=C(c3cn(C)c4ccccc34)C(=O)NC2=O)cc1OC
IC50 [1]: 6.6 nM | IC50 [2]: 6600 nM

Compound: CN(C)c1nc2ccc1CCCN1C=C(C3=C(C(=O)NC3=O)c3cn(c4ccccc34)CCC2)N2C=CC=CC12 (stereo not drawn)
IC50 [1]: 7 nM

Compound: COc1ccc(C2=C(c3cn(C)c4ccccc34)C(=O)NC2=O)c(OC)c1
IC50 [1]: 2.4 nM | IC50 [2]: 5500 nM

Compound: COc1cccc(C2=C(c3cn(C)c4ccccc34)C(=O)NC2=O)c1
IC50 [1]: 90 nM | IC50 [2]: 6000 nM | solubility [3]: < 0.5 µg/mL | AUC (Mus musculus [4]): BLD | Cmax (Mus musculus [5]): BLD

Compound: Cn1cc(C2=C(c3ccccc3Cl)C(=O)NC2=O)c2ccccc21
IC50 [1]: 3.6 nM | IC50 [2]: 760 nM

Compound: Cn1cc(C2=C(c3cccs3)C(=O)NC2=O)c2ccccc21
IC50 [1]: 22 nM | IC50 [2]: 8900 nM

Compound: Cn1cc(C2=C(c3cccc(N)c3)C(=O)NC2=O)c2ccccc21
IC50 [1]: 1.8 nM | IC50 [2]: 1900 nM

Compound: Cn1cc(C2=C(c3cccc(OCC(O)CO)c3)C(=O)NC2=O)c2cc(F)ccc21 (racemic)
IC50 [1]: 1.8 nM | IC50 [2]: 2200 nM | solubility [3]: 2.8 µg/mL (≈ 6.82 µM)

Compound: Cn1cc(C2=C(c3cccc(NCC(O)CO)c3)C(=O)NC2=O)c2cc(F)ccc21 (racemic)
Kd [6]: 40 µM | Kd [7]: 1.5 nM | Kd [8]: 87 nM | Activity (Rattus norvegicus [9]): Active | Kd [10]: 6.7 µM | Kd [11]: 110 nM | Kd [12]: 23 µM | Kd (Aurora kinase B): 40 µM | Kd [13]: 69 nM | IC50 [2]: 400 nM | Kd [14]: 40 µM | Kd [15]: 10 nM | Kd [16]: 40 µM | Kd (Aurora kinase A): 40 µM | Kd [17]: 40 µM | Kd [18]: 5.6 µM | Activity (Rattus norvegicus [19]): Active | Kd [20]: 14 µM | Kd (Aurora kinase C): 23 µM | Kd [21]: 80 nM | solubility [3]: 104 µg/mL (≈ 254 µM) | Kd [22]: 32 nM | Kd [23]: 40 µM | Kd [24]: 310 nM | Activity (Rattus norvegicus [25]): Active | Kd [26]: 150 nM | Kd [27]: 40 µM | Kd [28]: 110 nM | Kd [29]: 41 nM | Kd [30]: 16 nM | Kd [31]: 410 nM | Kd [32]: 6.8 µM | Kd [33]: 40 µM | Kd [34]: 320 nM | Kd [35]: 230 nM | Activity (Rattus norvegicus [36]): Active

The remaining compounds from weak to strong by IC50 [1], led by results:

IC50 [1]: 8200 nM
Compound: Cn1cc(C2=C(N3CCOCC3)C(=O)NC2=O)c2ccccc21

IC50 [1]: 2000 nM
Compound: Cn1cc(C2=C(Sc3ccccc3)C(=O)NC2=O)c2ccccc21

IC50 [1]: 730 nM
Compound: Cn1cc(C2=C(c3ccc(-c4ccccc4)cc3)C(=O)NC2=O)c2ccccc21

IC50 [1]: 350 nM
Compound: Cn1cc(C2=C(Nc3ccccc3)C(=O)NC2=O)c2ccccc21

IC50 [1]: 42 nM | IC50 [2]: > 30000 nM
Compound: Cn1cc(C2=C(c3cccnc3)C(=O)NC2=O)c2ccccc21

IC50 [1]: 22 nM | IC50 [2]: 380 nM
Compound: COc1ccc(OC)c(C2=C(c3cn(C)c4ccccc34)C(=O)NC2=O)c1

IC50 [1]: 10 nM | IC50 [2]: 1050 nM
Compound: Cn1cc(C2=C(c3c4n(c5ccccc35)CCN(C(N)=S)C4)C(=O)NC2=O)c2ccccc21

IC50 [1]: 6.4 nM | IC50 [2]: 1400 nM
Compound: COc1cccc(C2=C(c3cn(C)c4ccc(Cl)cc34)C(=O)NC2=O)c1

IC50 [1]: 0.4 nM | IC50 [2]: 260 nM | Cmax (Rattus norvegicus [37]): 110 ng/mL | solubility [3]: 42 µg/mL (≈ 98.6 µM) | AUC (Rattus norvegicus [38]): 100 ng·h/mL
Compound: Cn1cc(C2=C(c3cccc(NCC(O)CO)c3)C(=O)NC2=O)c2cc(Cl)ccc21 (racemic)
